Bioassay records deposited in PubChem BioAssay by several laboratories.
This is a sample that favours compounds with a hit; in the whole collection about 7.4% have one here.
M1 agonist: agonists of M1 muscarinic receptor. CHO-M1 cells, Fluo-4 calcium fluorescence, agonist mode; active compounds read high. B-score at 10 µM. 3% of 64,000 active;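 active = fluorescence rise, raw or as B-score row- and column-corrected plate score, outside the 99.7% band of its plate's samples, either direction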
S1P1 ag-PAM: activates or potentiates agonism at human S1P1 receptor; 0.57% of 56,000 active; activation, % at 9.5 µM; S1P1 CRE-bla cells, forskolin, beta-lactamase FRET, potentiator mode; S1P1 agonist co-added at EC20, 2 nM; 100% = saturating reference agonist, 0% = basal; P21453; AID 449;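 active = activation above a cutoff set at the mean activation of all tested compounds plus 3 SD, cut at about 54% in these data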;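 note: forskolin at 4 µM as EC80 and the EC20 agonist is SEW2871; 100% = SEW2871 at its EC100 plus forskolin at EC80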
M1 antag: M1 muscarinic receptor (rat) antagonism; P08482; CHO-M1 cells, Fluo-4 calcium, ACh EC80 antagonist mode; active compounds read low; B-score at 10 µM; 3.4% of 64,000 active; AID 628;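 active = calcium fluorescence response, raw or row-and-column corrected B-score, differing from the plate sample mean either way at a set confidence level, mostly lower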
Target sequence (P08482 whole entry, looked up): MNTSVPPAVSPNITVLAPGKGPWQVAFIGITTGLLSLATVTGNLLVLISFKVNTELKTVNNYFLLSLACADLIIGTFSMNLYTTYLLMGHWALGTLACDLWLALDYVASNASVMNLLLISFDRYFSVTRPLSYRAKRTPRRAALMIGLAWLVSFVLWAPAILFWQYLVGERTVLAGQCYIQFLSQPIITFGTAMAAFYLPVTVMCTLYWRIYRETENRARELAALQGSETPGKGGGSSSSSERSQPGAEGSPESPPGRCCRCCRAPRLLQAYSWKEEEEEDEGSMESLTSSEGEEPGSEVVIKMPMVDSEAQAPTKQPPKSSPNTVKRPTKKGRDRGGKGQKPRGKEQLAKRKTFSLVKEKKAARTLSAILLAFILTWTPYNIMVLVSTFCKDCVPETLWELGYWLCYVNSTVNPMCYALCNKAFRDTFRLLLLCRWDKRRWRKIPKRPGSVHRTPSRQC
Jurkat viability: cytotoxicity toward Jurkat cells | Jurkat E6.1 viability, ATP luminescence, 48 h | inhibition, % at 4 µM | 1.2% of 56,000 active;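 active = inhibition above the mean inhibition of all tested compounds plus 3 SD, cut at about 28% in these data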
S1P3 agonist: S1P3 (human) receptor agonism | Q99500 | S1P3 NFAT-BLA reporter cells, FRET ratio; relative to 1 µM S1P, basal subtracted | activation, % at 4.5 µM | 0.1% of 60,000 active;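 active = activation above the screen-wide mean plus 3 SD, cut at about 4.5% in these data, passing the limit was not always enough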
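Assay system: CHO cells stably expressing human S1P3, Gα16 and NFAT-β-lactamase reporter. Timing: overnight plating, 4 h compound 37 °C, 2 h substrate RT. Signal: β-lactamase FRET emission ratio 460/535 nm. Measure: percent activation versus median 1 µM S1P response, basal-subtracted, per plate. Repeats: primary screen single test, confirmation screen in triplicate.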
JNK3 inh: blocks human JNK3 kinase activity | purified JNK3 kinase activity, HTS | P53779 | AID 746 | inhibition, % at 8 µM | 0.61% of 60,000 active; in the data active = inhibition above about 17%;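 note: 0% = DMSO and 100% = reference inhibitor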
M1 antag confirm: M1 muscarinic receptor (rat) antagonism, confirmed. 43% of 1,700 active. calcium response (max-min fluorescence) at 10 µM. shares compounds with M1 antag. CHO-M1 cells, Fluo-4 calcium, ACh EC80 antagonism; active compounds read low. AID 677;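 active = calcium response below the same-plate mean of wells given acetylcholine alone at its 80%-effect dose, minus 3 SD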;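 note: raw fluorescence intensity difference in arbitrary instrument units and not normalized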
mGluR4 antag: mGluR4 (human) activity, M1 antagonist secondary assay. 0.9% of 1,700 active. fluorescence response (max-min) at 10 µM. AID 678. shares compounds with M1 antag. CHO-mGluR4 calcium flux, Fluo-4 fluorescence, glutamate EC80; active compounds read low;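 active = fluorescence response below the plate's average for near-maximal glutamate wells, less 3 SD of those wells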;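 note: raw unnormalized fluorescence span taken in the window right after glutamate addition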
* = called active by the depositor.

How did COc1ccccc1Cn1c2nc3ccccc3nc2c2c(=O)n(CC(C)C)cnc21 do in these assays?
M1 agonist: -0.01; S1P1 ag-PAM: 0; M1 antag: 0.78; S1P3 agonist: -3; JNK3 inh: 1

Results for O=C(NC1CCCCC1)c1ccc(S(=O)(=O)NCc2ccco2)cc1 ?
M1 agonist: -1.3; S1P1 ag-PAM: 7; M1 antag: -2.4*; Jurkat viability: 6; S1P3 agonist: 0; JNK3 inh: 1; M1 antag confirm: 634; mGluR4 antag: 228

Results for c1cc(-c2nnc(-c3ccncc3)o2)ccn1 ?
M1 agonist: -1.3; S1P1 ag-PAM: -15; M1 antag: 0.82; Jurkat viability: -8; S1P3 agonist: -1; JNK3 inh: 1

How did COC(=O)\C(C(C)=O)=C(/C=C/C=C/N(C)C)N(C)C do in these assays?
M1 agonist: 0.32; S1P1 ag-PAM: 17; M1 antag: -2.4*; Jurkat viability: 9; S1P3 agonist: -2; JNK3 inh: 7; M1 antag confirm: 599; mGluR4 antag: 263

What do the screens show for `CCOC(=O)c1ccc(NC(=O)CSc2nnc(COc3ccccc3)n2C)cc1`?
M1 agonist: 0.33; S1P1 ag-PAM: -37; M1 antag: -0.17; Jurkat viability: 0; S1P3 agonist: -1; JNK3 inh: -1

How did CCc1nc(NCc2ccco2)c2oc3ccccc3c2n1 do in these assays?
M1 agonist: -0.0089; M1 antag: -3.9*; M1 antag confirm: 581; mGluR4 antag: 213

How did O=S(=O)(NC(=NC1CCCC1)C(F)(F)F)c1ccccc1 do in these assays?
M1 agonist: 0.0016; S1P1 ag-PAM: -2; M1 antag: 0.69; Jurkat viability: -2; S1P3 agonist: 0; JNK3 inh: 5

How did Cc1noc(C)c1S(=O)(=O)N1CCC(C(=O)N2CCN(c3ccc(F)cc3)CC2)CC1 do in these assays?
M1 agonist: 0.036; M1 antag: -1.9*; M1 antag confirm: 552; mGluR4 antag: 191

How did Cn1c(-c2ccc(F)cc2)cnc1NCc1ccc(C#N)cc1 do in these assays?
M1 agonist: 0.93; S1P1 ag-PAM: 10; M1 antag: -3.4*; Jurkat viability: -9; S1P3 agonist: 0; JNK3 inh: -1; M1 antag confirm: 451; mGluR4 antag: 202

What do the screens show for `CCN(CC)CCOC(=O)C(c1ccccc1)c1ccccc1`?
M1 agonist: 0.14; S1P1 ag-PAM: 0; M1 antag: -13*; S1P3 agonist: 0; JNK3 inh: 4; M1 antag confirm: 19*; mGluR4 antag: 240

Results for Cn1c(CCN2CCCCC2)nc2cc(NC(=O)Nc3ccccc3)ccc21 ?
M1 agonist: 0.4; S1P1 ag-PAM: -6; M1 antag: -4.4*; Jurkat viability: -4; S1P3 agonist: 0; JNK3 inh: -11; M1 antag confirm: 194*; mGluR4 antag: 188

Results for O=C(OCCCN1CCCCC1)c1ccc(O)cc1 ?
M1 agonist: 0.36; S1P1 ag-PAM: -4; M1 antag: 0.49; Jurkat viability: -4; S1P3 agonist: 0; JNK3 inh: -3

Results for COCC(C)NC(=O)CCS(=O)(=O)c1nc(-c2ccc(OC)cc2)cc(C(F)(F)F)n1 (stereo not drawn) ?
M1 agonist: 0.53; S1P1 ag-PAM: 16; M1 antag: 0.72; Jurkat viability: 6; S1P3 agonist: -1; JNK3 inh: -1

How did Cc1ccc(C2CC(C(F)(F)F)n3ncc(C(=O)NCc4ccco4)c3N2)cc1 (stereo not drawn) do in these assays?
M1 agonist: 0.62; S1P1 ag-PAM: 10; M1 antag: 0.0043; Jurkat viability: -9; S1P3 agonist: -1; JNK3 inh: -5

What do the screens show for `CC(NC(=O)CSc1ncnc2nc[nH]c12)c1ccccc1` (stereo not drawn)?
M1 agonist: 0.39; M1 antag: -3.8*; M1 antag confirm: 667; mGluR4 antag: 259

What do the screens show for `COC(=O)c1[nH]c2cccc(Cl)c2c1NC(=O)CN(C)C1CCCCC1`?
M1 agonist: 1.2; S1P1 ag-PAM: 7; M1 antag: -1.8*; Jurkat viability: -3; S1P3 agonist: 0; JNK3 inh: -2; M1 antag confirm: 367*; mGluR4 antag: 180

Results for CSc1ccc(-c2nnn(Cc3ccc(C)cc3)n2)cc1 ?
M1 agonist: 1.4; M1 antag: -5.4*; M1 antag confirm: 617; mGluR4 antag: 244

Results for Cn1c(C(=O)N2CCN(c3ccccn3)CC2)cc2c(=O)n(C)c3ccccc3c21 ?
M1 agonist: 2.1; S1P1 ag-PAM: -6; M1 antag: -0.43; Jurkat viability: -6; S1P3 agonist: -1; JNK3 inh: -5

How did Cc1ccc(-c2nnn(CC(=O)O)n2)cc1 do in these assays?
M1 agonist: -0.36; M1 antag: -0.42

How did COC(=O)c1[nH]c2ccc(C)cc2c1NC(=O)CCN1CCN(C2CCCCC2)CC1 do in these assays?
M1 agonist: 0.92; S1P1 ag-PAM: -10; M1 antag: -12*; Jurkat viability: -3; S1P3 agonist: -1; JNK3 inh: -6; M1 antag confirm: 99*; mGluR4 antag: 204

How did CCOc1ccc(NC2=NC(C(=O)NCc3ccccc3)CC(=O)N2)cc1 (stereo not drawn) do in these assays?
M1 agonist: -0.66; S1P1 ag-PAM: -7; M1 antag: 0.49; Jurkat viability: 0; S1P3 agonist: -1; JNK3 inh: -9

What do the screens show for `O=C(CCCN1CCC(c2ccccc2)C1)c1ccc2c(c1)OCCO2` (stereo not drawn)?
M1 agonist: -0.55; S1P1 ag-PAM: -10; M1 antag: -8.8*; Jurkat viability: -1; S1P3 agonist: 0; JNK3 inh: -8; M1 antag confirm: 251*; mGluR4 antag: 229

Results for C=CCn1c(SCCOC)nc2c1c(=O)[nH]c(=O)n2C ?
M1 agonist: -0.18; S1P1 ag-PAM: 22; M1 antag: 0.8; Jurkat viability: -2; S1P3 agonist: -1; JNK3 inh: 0

How did CCN1C(=O)c2cccc3c(NC(=O)C4CCCCC4)ccc1c23 do in these assays?
M1 agonist: -0.6; S1P1 ag-PAM: -17; M1 antag: -0.47; Jurkat viability: 5; S1P3 agonist: -1; JNK3 inh: -2
